# Pf gametocyte: kills late stage P. falciparum gametocytes | P. falciparum stage V gametocytes, ATP luminescence, 24 h | inhibition, % at 10.9 µM | actives 0.065% (n = 150,000);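 active = inhibition above the mean plus 3 SD of compounds within the control limits, set per campaign, cut at about 38% in these data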;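 also: 0% = DMSO wells and 100% = medium only without gametocytes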
# PKD1 kinase inh: blocks activity of human protein kinase D1 | PKD1 kinase fluorescence polarization assay | inhibition, % (test concentration not listed) | actives 0.056% (n = 200,000); in the data active = inhibition above about 50%
# Calpain2 inh: blocks pig calpain II enzyme activity; purified calpain II, fluorogenic peptide substrate, 30 min; inhibition, % at 16 µM; actives 0.37% (n = 220,000); AID 1236;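 active = inhibition above about 50%, limit read from the data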
# Efa HMGR inh: inhibitors of class II HMG-CoA reductase from Enterococcus faecalis. purified E. faecalis HMGR, NADPH absorbance 340 nm kinetic. inhibition, % at 10 µM. actives 0.41% (n = 190,000);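 active = inhibition above a set limit, the median over all tested compounds plus 3 SD, cut at about 9.5% in these data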;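 also: enzyme runs in reverse so mevalonate oxidation gives rising NADPH absorbance; 0% = complete reaction with DMSO and 100% = background rate lacking mevalonate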
# Rad51 HR inh: blocks human Rad51 in homologous recombination; Q06609; hRad51 DNA strand exchange, fluorescence dequenching; inhibition, % at 10 µM; actives 0.085% (n = 200,000); AID 1385;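 active = inhibition above 40% at the single screening dose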;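 also: 0% = DMSO control wells and 100% = blanks with heterologous ssDNA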
# Target sequence (Q06609 whole entry, looked up): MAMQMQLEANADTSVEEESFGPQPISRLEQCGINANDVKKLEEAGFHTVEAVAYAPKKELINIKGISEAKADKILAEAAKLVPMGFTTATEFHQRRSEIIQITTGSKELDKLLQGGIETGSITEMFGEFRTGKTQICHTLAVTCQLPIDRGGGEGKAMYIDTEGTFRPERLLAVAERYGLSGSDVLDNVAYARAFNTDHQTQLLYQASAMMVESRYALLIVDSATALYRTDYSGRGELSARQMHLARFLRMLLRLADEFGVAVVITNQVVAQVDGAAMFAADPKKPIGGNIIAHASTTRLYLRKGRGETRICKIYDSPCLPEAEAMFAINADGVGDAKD
#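 Test system: preformed human Rad51 ssDNA filaments; also added: Donor/quencher-labelled 47-bp dsDNA substrate; doses: 10 µM final, single point; times: 37 °C 15-min filament assembly, 30-min compound preincubation, 15-min exchange; detection: FRET fluorescence dequenching, excitation 485 nm, emission 520 nm; read-out basis: Fluorescence-based percent inhibition, control- and blank-normalised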
# Redox H2O2 prof: compounds producing H2O2 with reducing agent – biochemical, NIH compound library profiling, artefact control for MLSCN library redox annotation, primary screen | DTT-dependent redox cycling H2O2, phenol red/HRP absorbance; 100% = 100 µM peroxide control, 0% = buffer | activation, % at 10 µM | actives 0.03% (n = 200,000);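 active = activation of at least 50% relative to the plate's high and low controls in the primary single-dose screen; inactive = activation below 50%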;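 also: compound incubated with DTT at 0.8 mM final as the reducing agent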
# * = called active by the depositor; x = no result shown. Sampled rows, rich in hits. Any-hit rate of the full collection: about 0.81%.
SMILES,Pf gametocyte,PKD1 kinase inh,Calpain2 inh,Efa HMGR inh,Rad51 HR inh,Redox H2O2 prof
CC(C)COc1ncnc2c1sc1nc3c(cc12)COC(C)(C)C3,x,x,-27,x,x,x
COC(=O)c1ccc(/C=C/c2c(-c3ccsc3)oc3ccc(N4CCOCC4)cc23)cc1,-1,x,x,x,x,x
O=C(Nc1ccc(N2CCCCC2)c(Cl)c1)c1ccc2c(c1)OCCO2,x,-4,-30,-4,1,0
O=C(CSc1nnnn1-c1ccccc1)Nc1ccc(N2CCOCC2)c(Cl)c1,x,-5,11,15*,1,-5
CSCCC(NS(=O)(=O)/C=C/c1ccccc1)C(=O)O (stereo unspecified),1,-4,-12,10*,1,0
Cc1nn(-c2ccccc2)c(Cl)c1/C=N/NC(=O)c1ccccc1NS(=O)(=O)c1cccs1,4,-6,-27,-1,13,0
CCCN1C(=O)c2ccc(C(=O)NC3=NCCS3)cc2C1=O,x,5,26,-5,1,0
COC(=O)CC(NS(=O)(=O)c1cccs1)c1cccc2ccccc12 (stereo unspecified),x,-11,60*,-5,-3,1
O=C(O)CCC(=O)NC(c1ccccc1)c1ccccc1,22,3,-27,14*,8,0
S=c1[nH]nc(COc2ccccc2)n1C1CCCCC1,-20,2,34,-12,10,3
O=C(Nc1ccccc1)C1CCOC1=O (stereo unspecified),9,x,x,x,x,x
c1ccc(-c2nnc3sc(-c4ccncc4)nn23)cc1,52*,-3,-8,-2,-2,0
c1ccc(CSc2ccc(-c3cccs3)nn2)nc1,-2,-1,-18,12*,5,0
CC(C)N(Cc1nc(-c2ccc(Cl)cc2)no1)C(=O)CCCN1C(=O)c2ccccc2C1=O,x,4,65*,-2,0,-1
Cc1[nH]nc2c1C(c1ccsc1)C1=C(CC(C)(C)CC1=O)N2 (stereo unspecified),0,3,-336,15*,1,0
O=Cc1cc(N=Nc2cccc(C(=O)O)c2)ccc1O,x,1,21,1,47*,0
COC(=O)C[C@H]1c2cc(C(F)(F)F)ccc2S(=O)(=O)N1C1CCCC1,-10,x,x,x,-3,x
CCOc1cccc(CNc2ccc(O)cc2)c1OCc1ccc(Cl)cc1Cl,-26,4,68*,-5,x,-1
Cn1c(=O)c(C(=O)CSc2ccccc2)c(N)n(Cc2ccccc2)c1=O,0,-6,-14,14*,-11,0
O=C(Nc1cccc(-c2nnc(-c3ccco3)o2)c1)c1ccccc1,7,7,79*,-6,-5,-1
S=C1NC[C@H](CC2CCCCC2)N1CCCCC1CCCCC1,11,x,33,x,5,x
CCCC(=O)OCC(=O)Nc1ccc(N=Nc2ccccc2)cc1,-22,-9,34,-9,0,0
CC(NS(C)(=O)=O)C(c1cccs1)N1CCN(c2ccc(F)cc2)CC1 (stereo unspecified),x,-7,16,-3,3,-1
CCOc1nc(Nc2ccccc2F)nc(OCC)n1,-5,x,x,x,x,x
Cc1c(C(=O)N2CCC(C)CC2)sc2ncnc(N3CCN(c4ccccc4)CC3)c12,x,-7,63*,-1,x,-4
COc1ccc(N2CCN(c3oc(COc4ccc(Cl)cc4Cl)nc3C#N)CC2)cc1,x,3,51*,-2,3,1
O=C(Nc1ccc2c(c1)OCO2)c1ccc2c(c1)OCO2,12,3,13,-5,-7,-1
O=C(N/N=C\CCc1ccccc1)c1ccco1,6,3,9,-2,7,0
COc1ccc(CNC(=O)C2Cc3ccccc3CN2C(=O)c2ccco2)cc1 (stereo unspecified),1,105*,-28,-4,1,-2
COC(=O)C1=C(CSc2nc3c(cc2C#N)CN(C)CC3)OC(N)=C(C#N)C1c1ccc(F)cc1 (stereo unspecified),10,5,-173,14*,-13,1

# Screening results: PubChem BioAssay, several laboratories
